Laboratory results published in ChEMBL document CHEMBL3769305, “Glucose-functionalized amino-OPEs as biocompatible photosensitizers in PDT” (Eur J Med Chem, 2016).
Calls of active or inactive are those of the source. No cut-off for these calls is given here.

Experiments:
HeLa [1] = assay: Phototoxicity against human HeLa cells assessed as cell lethality at 3 to 250 uM incubated for 6 hrs followed by UV irradiation at 0.5 J/cm'2 measured after 24 hrs by MTT assay; assay type: functional
How it was run: (§1)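 Cultures at 60–70% confluence were loaded with the photosensitizer for 6 h in medium with 1% FBS and <0.5% DMSO. Medium was then replaced and cells were irradiated with UVA (300–400 nm, 15.9 W/m² at 10 cm), then washed and kept in complete medium for 24 h. Survival was read by MTT (50 µg/mL, 4 h, 542 nm) as % of untreated control OD.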

[2] = Drug uptake in golgi apparatus of human Hep2 cells at 1 uM after 6 hrs by NBD dye-based fluorescence microscopy; assay type: ADME, cell-based; settings: hep-2, 6 h
How it was run: (§2)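 Cells grown on glass coverslips were incubated with 1×10^-6 M photosensitizer for 6 h at 37 °C, washed twice in PBS and imaged live by fluorescence microscopy. Organelle probes (ER-Tracker, ex 374/em 430 nm; NBD-Golgi, ex 466/em 536 nm) were applied for 30 min at the supplier's concentrations, and their patterns were compared with the compound signal.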

HaCaT [3] = assay: Induction of necrotic morphological changes in human HaCaT cells at LD50 after 24 hrs by Hoechst 33258 staining-based fluorescence microscopy in presence of UVA light; assay type: cell-based
[4] = Phototoxicity against human Hep2 cells incubated for 6 hrs followed by UV irradiation at 0.25 J/cm'2 measured after 24 hrs by MTT assay; assay type: functional, HEp-2; how it was run: as §1
HeLa [5] = assay: Induction of microtubule disruption in human HeLa cells assessed as appearance of extrapoles at LD50 after 24 hrs by immunofluorescence assay in presence of UVA light; assay type: cell-based
[6] = Induction of microtubule disruption in human HaCaT cells at LD50 after 24 hrs by immunofluorescence assay in presence of UVA light; assay type: cell-based
[7] = Phototoxicity against human Hep2 cells assessed as cell lethality at 3 to 250 uM incubated for 6 hrs followed by UV irradiation at 0.5 J/cm'2 measured after 24 hrs by MTT assay; assay type: functional, HEp-2; how it was run: as §1
HEp-2 [8] = assay: Induction of cell morphological changes in human Hep2 cells assessed as deep deformation of cell membrane at LD90 after 24 hrs by Hoechst 33258 staining-based phase contrast microscopy in presence of 1 to 2 J/Cm'2 UVA light; assay type: functional
HaCaT [9] = assay: Phototoxicity against human HaCaT cells assessed as cell lethality at 3 to 250 uM incubated for 6 hrs followed by UV irradiation at 1 J/cm'2 measured after 24 hrs by MTT assay; assay type: cell-based; how it was run: as §1
HaCaT [10] = assay: Induction of cell morphological changes in human HaCaT cells assessed as deep deformation of cell membrane at LD90 after 24 hrs by Hoechst 33258 staining-based phase contrast microscopy in presence of 1 to 2 J/Cm'2 UVA light
[11] = Dark toxicity against human HeLa cells assessed as cell survival at 5 uM incubated for 6 hrs measured after 24 hrs by MTT assay; assay type: cell-based; settings: read-out: Survival
How it was run: (§3)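 Cells (HaCaT and HeLa in DMEM, HEp-2 in RPMI, each with 10% FBS, at 37 °C and 5% CO2) were treated at 60–70% confluence. The compound was added from a 10^-3 M DMSO stock in medium with 1% FBS (final DMSO <0.5%) at 3·10^-6 to 2.5·10^-5 M and kept in the dark (6 h per table footnote, 18 h per methods). After 24 h, MTT at 50 µg/mL for 4 h, read at 542 nm as % of control OD.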

HeLa [12] = assay: Induction of microtubule disruption in human HeLa cells assessed as increase in mitotic index at LD50 after 24 hrs by immunofluorescence assay in presence of UVA light; assay type: cell-based
HeLa [13] = assay: Induction of cell morphological changes in human HeLa cells assessed as cytoplasmic vacuolization at 3 to 5 uM after 24 hrs by Hoechst 33258 staining-based phase contrast microscopy in presence of UVA light; assay type: functional
[14] = Phototoxicity against human Hep2 cells assessed as cell lethality at 3 to 250 uM incubated for 6 hrs followed by UV irradiation at 1 J/cm'2 measured after 24 hrs by MTT assay; assay type: functional, HEp-2; how it was run: as §1
[15] = Induction of microtubule disruption in human HaCaT cells assessed as appearance of apoptotic morphology at LD50 after 24 hrs by immunofluorescence assay in presence of UVA light; assay type: cell-based
[16] = Drug uptake in golgi apparatus of human HeLa cells at 1 uM after 6 hrs by NBD dye-based fluorescence microscopy; assay type: ADME, cell-based; how it was run: as §2
HeLa [17] = assay: Phototoxicity against human HeLa cells incubated for 6 hrs followed by UV irradiation at 0.25 J/cm'2 measured after 24 hrs by MTT assay; assay type: functional; how it was run: as §1
HEp-2 [18] = assay: Induction of microtubule disruption in human Hep2 cells assessed as appearance of extrapoles at LD50 after 24 hrs by immunofluorescence assay in presence of UVA light; assay type: cell-based
HaCaT [19] = assay: Phototoxicity against human HaCaT cells assessed as cell lethality at 3 to 250 uM incubated for 6 hrs followed by UV irradiation at 2 J/cm'2 measured after 24 hrs by MTT assay; assay type: cell-based; how it was run: as §1
HeLa [20] = assay: Phototoxicity against human HeLa cells assessed as appearance of rounded cells at LD50 after 24 hrs by acridine orange/ethidium bromide staining-based assay in presence of 0.25 to 0.5 J/cm'2 UVA light; assay type: functional, cell-based
How it was run: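 Cells (HaCaT, HeLa in DMEM; HEp-2 in RPMI; 10% FBS) at 60–70% confluence were incubated 6 h with 3·10^-6 M photosensitizer (DMSO stock diluted in medium with 1% FBS, final DMSO <0.5%). Medium was replaced and cells were given 0.25 J/cm² UVA (300–400 nm). 24 h later, cells were stained live with 50 µg/ml AO plus 50 µg/ml EtBr in PBS. Within 15 min, 200 cells per condition were scored as living, rounded, apoptotic or necrotic.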

HEp-2 [21] = assay: Induction of cell morphological changes in human Hep2 cells assessed as appearance of rounded cells at 3 to 5 uM after 24 hrs by Hoechst 33258 staining-based phase contrast microscopy in presence of UVA light; assay type: functional
[22] = Dark toxicity against human HaCaT cells assessed as cell survival at 3 uM incubated for 6 hrs measured after 24 hrs by MTT assay; assay type: cell-based; settings: read-out: Survival; how it was run: as §3
HaCaT [23] = assay: Induction of morphological changes in human HaCaT cells assessed as nuclear retraction at LD50 after 24 hrs by Hoechst 33258 staining-based fluorescence microscopy in presence of UVA light; assay type: cell-based
HEp-2 [24] = assay: Induction of cell morphological changes in human Hep2 cells assessed as cytoplasmic vacuolization at 3 to 5 uM after 24 hrs by Hoechst 33258 staining-based phase contrast microscopy in presence of UVA light; assay type: functional
HEp-2 [25] = assay: Induction of cell morphological changes in human Hep2 cells assessed as cellular stretching at 3 to 5 uM after 24 hrs by Hoechst 33258 staining-based phase contrast microscopy in presence of UVA light; assay type: functional

Row | Compound | mortality (HeLa [1]) [%] | Drug uptake [2] | Activity (HaCaT [3]) | LD50 [4] [×10⁻⁶ M] | Activity (HeLa [5]) | Activity [6] | mortality [7] [%] | Activity (HEp-2 [8]) | mortality (HaCaT [9]) [%] | Activity (HaCaT [10]) | viability at 6 h, 5 µM [11] [%] | Activity (HeLa [12]) | Activity (HeLa [13]) | mortality [14] [%] | Activity [15] | Drug uptake [16] | LD50 (HeLa [17]) [×10⁻⁶ M] | Activity (HEp-2 [18]) | mortality (HaCaT [19]) [%] | Activity (HeLa [20]) | other results
1 | COc1cc(C#Cc2ccc(C#CCO[C@@H]3O[C@H](CO)[C@@H](O)[C@H](O)[C@H]3O)cc2N(C)C)c(OC)cc1C#Cc1ccc(C#CCO[C@@H]2O[C@H](CO)[C@@H](O)[C@H](O)[C@H]2O)cc1N(C)C | >50 | Active | Toxic | 3 | Active | Toxic | >50 | Active | > 50 | Toxic | 93.5 | Active | Active | >50 | Toxic | Active | 3 | Active | > 50 | Active | Activity (HEp-2 [21]): Active; viability at 6 h, 3 µM [22]: 91.5%; Activity (HaCaT [23]): Toxic; Activity (HEp-2 [24]): Active; Activity (HEp-2 [25]): Active
2 | COc1cc(C#Cc2ccc(C#Cc3cc(OC)c(C#CCO[C@@H]4O[C@H](CO)[C@@H](O)[C@H](O)[C@H]4O)cc3OC)c(N(C)C)c2)c(OC)cc1C#CCO[C@@H]1O[C@H](CO)[C@@H](O)[C@H](O)[C@H]1O | >50 | Active | Toxic | 3 | Active | Toxic | >50 | Active | > 50 | Toxic | 95.4 | Active | Active | >50 | Toxic | Active | 3 | Active | > 50 | Active | Activity (HEp-2 [21]): Active; viability at 6 h, 3 µM [22]: 92.4%; Activity (HaCaT [23]): Toxic; Activity (HEp-2 [24]): Active; Activity (HEp-2 [25]): Active
